AF4-AF9 inh = inhibitors of human MLL-AF4/AF9 interaction | P42568 | AlphaScreen, biotin-AF4 peptide binding to FLAG-AF9 | inhibition, % at 10 µM | 0.47% of 350,000 active;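 active = every replicate reaching a set inhibition limit, whatever the replicate mean, cut at about 25% in these data; inconclusive = mean inhibition reaches that limit but some replicates miss it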;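 note: 0% = plate neutral control median and 100% = total signal loss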
Target sequence (P42568 whole entry, looked up): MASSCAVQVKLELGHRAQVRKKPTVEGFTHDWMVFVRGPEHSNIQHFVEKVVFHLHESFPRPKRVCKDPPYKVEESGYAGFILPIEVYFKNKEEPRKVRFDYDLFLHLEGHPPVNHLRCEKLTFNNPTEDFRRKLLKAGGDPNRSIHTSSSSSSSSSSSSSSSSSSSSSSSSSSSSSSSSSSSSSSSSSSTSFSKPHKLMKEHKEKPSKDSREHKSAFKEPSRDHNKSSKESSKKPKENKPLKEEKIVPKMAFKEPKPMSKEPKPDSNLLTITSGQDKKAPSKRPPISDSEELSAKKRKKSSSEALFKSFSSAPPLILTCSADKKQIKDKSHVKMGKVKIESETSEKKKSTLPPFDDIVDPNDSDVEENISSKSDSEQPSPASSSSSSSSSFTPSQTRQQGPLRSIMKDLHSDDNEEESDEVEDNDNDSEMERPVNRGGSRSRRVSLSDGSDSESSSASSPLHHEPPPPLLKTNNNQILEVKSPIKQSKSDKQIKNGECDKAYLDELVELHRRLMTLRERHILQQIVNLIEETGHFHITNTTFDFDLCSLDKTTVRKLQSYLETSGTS
S100A4 inh HTS = S100A4-myosin IIA interaction inhibition | AID 652163 | 0.14% of 360,000 active | inhibition, % at 10.7 µM | P26447 | S100A4/TAMRA-MyoIIA peptide fluorescence polarization;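 active = mean inhibition of at least 70% across replicates, with every replicate also reaching that level; inconclusive = mean inhibition reaches 70% but some replicates fall short; inactive = mean inhibition below 70%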
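Test system – S100A4 monomer (human) · Compound – single-point compound testing · Schedule – 5 min incubation before reading · Probe or stimulus – TAMRA-labelled myosin IIA heavy-chain peptide probe, 5 nM · Benchmarks – neutral control DMSO, positive control TFP · Medium – Calcium-containing HEPES buffer, pH 7.2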
CaV13 FRET inh = Disruptors of the CACNA1D IQ motif to Ca2+-dependent inactivation inhibitor domain association, primary screening, Förster resonance energy transfer in intact living …; inhibition, % at 12.3 µM; 0.098% of 340,000 active; AID 743397; HEK cells, CFP/YFP FRET ICDI-IQ, plate reader, 10 min; percent FRET-ratio fall versus neutral wells;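 active = mean replicate inhibition of at least 30% and at least 1% of replicates passing that level; inconclusive = only one of the two criteria is met; inactive = neither criterion is met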;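 note: 0% = median of the neutral control wells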
DENV2 CPE = protects cells from dengue virus 2 cytopathic effect; DENV2-infected cells, cytopathic effect rescue, plate reader; CPE inhibition, % at 9.99 µM; 1.7% of 350,000 active; AID 651640; in the data active = CPE inhibition above about 20%, passing the limit was not always enough; inconclusive = no clear call, values can overlap the other calls; tested in BHK-21 cells;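 note: 0% = median of neutral control wells and 100% = median of positive control wells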
SIRT5 inh = sirtuin-5 (human) deacylase inhibition; AID 652115; 1.1% of 330,000 active; inhibition, % at 15 µM; Purified SirT5, succinyl-peptide AMC, trypsin-coupled fluorescence; Q9NXA8; in the data active = inhibition above about 15%; inconclusive = no clear call, values can overlap the other calls
Starred values were filed as active, the others as inactive; ? = inconclusive; . = no result given; ! = not active in a repeat. Shown are actives, neighbours in structure and some others; about 2.7% of the full set was active somewhere.

SMILES	AF4-AF9 inh	S100A4 inh HTS	CaV13 FRET inh	DENV2 CPE	SIRT5 inh
COc1ccc(NC(=O)N(C)C[C@H]2OCCCC[C@H](C)Oc3ccc(NS(=O)(=O)c4cn(C)cn4)cc3C(=O)N([C@@H](C)CO)C[C@H]2C)cc1	-1	-3	.	?	-2
CCN(CC(=O)Nc1c(F)cccc1F)C(=O)CNC(=O)c1cccs1	0	87*	-3	3	-1
COc1ccc(C(=O)C2CCN(C(=S)NCCc3ccc(OC)c(OC)c3)CC2)cc1	2	-5	4	-6	-3
C[C@H](NC(=O)[C@H]1N[C@H]2c3ccc(-c4cccnc4)c(=O)n3C[C@H]2[C@@H]1CO)c1ccccc1	2	40	.	117*	-22
C[C@H](CO)N1C[C@H](C)[C@@H](CN(C)C(=O)Nc2cccc3ccccc23)Oc2ccc(N(C)C)cc2C1=O	1	-5	.	34*	-1
CO[C@@H]1CN(C)C(=O)c2cc(NC(=O)c3ccc4c(c3)OCO4)ccc2OC[C@H](C)N(CC2CC2)C[C@H]1C	0	10	.	17	9
C[C@@H]1CN([C@@H](C)CO)C(=O)c2cc(NS(=O)(=O)c3cccs3)ccc2O[C@@H](C)CCCCO[C@@H]1CN(C)C	2	0	.	20*	2
C[C@H](CO)N1C[C@H](C)[C@@H](CN(C)C(=O)Nc2cccc3ccccc23)OCCCC[C@H](C)Oc2ccc(NC(=O)NC3CCCCC3)cc2C1=O	-1	3	.	113*	6
O=C(Nc1ccccc1F)N1CC(=O)N2[C@H](CO)[C@@H](c3ccc(C#Cc4ccc(F)cc4)cc3)[C@@H]2C1	0	1	.	22*	9
CC(C)NC(=O)N(C)C[C@@H]1Oc2ccc(NS(=O)(=O)c3cccs3)cc2CC(=O)N([C@H](C)CO)C[C@H]1C	-2	2	.	-3	0
CCN(C(=O)CN1C(=O)S/C(=C\c2cccc(OC)c2)C1=O)C1CCS(=O)(=O)C1 (configuration not stated)	5	0	-3	-2	16*
O=C(c1cccnc1)N1CCCCN2[C@H](C1)[C@@H](c1ccc(C#Cc3ccccn3)cc1)[C@@H]2CO	-5	3	.	-2	0
COCC(=O)N1CC2(C1)[C@@H](c1ccccc1)[C@@H](CO)N2C(=O)c1ccccc1	-4	0	.	27*	-2
COc1ccc(NC(=O)N(C)C[C@@H]2OCCCC[C@H](C)Oc3ccc(NS(C)(=O)=O)cc3C(=O)N([C@@H](C)CO)C[C@H]2C)cc1	-4	-7	.	3	5
COC(=O)c1ccc2nc(C3CCCCC3)c(Cc3ccccc3OC)n2c1	-1	-1	-10	20*	-3
C[C@@H]1CCCCO[C@H](CN(C)S(=O)(=O)c2cccs2)[C@@H](C)CN([C@H](C)CO)C(=O)c2cc(NS(=O)(=O)c3cccs3)ccc2O1	-4	4	.	59*	4
O=C1c2ccccc2C(c2nnnn2Cc2ccccc2)N1Cc1ccco1 (configuration not stated)	-1	-5	-8	-5	15*
Cc1cc2oc(C(=O)N(Cc3ccc(N(C)C)cc3)CC3CCCO3)c(C)c2cc1C (configuration not stated)	?	-1	-15	0	-3
CCCC#Cc1ccc2c(c1)O[C@H](CN(C)C(=O)c1ccccc1F)[C@H](C)CN([C@@H](C)CO)S2(=O)=O	1	10	.	7	19*
N#Cc1cc2cc3c(cc2nc1Cl)OCCO3	-2	-2	-5	41*	-6
Cc1ccc(Cn2c(O)c(N=O)c3ccccc32)cc1	5	18	-6	-4	-5
CO[C@@H]1CN(C)C(=O)c2cc(NC(=O)c3ccccc3)ccc2OC[C@@H](C)NC[C@H]1C	-2	4	.	13	2
CCCCCCCCCCCCOC1OC(CO)C(O)C(O)C1NC(C)=O (configuration not stated)	0	-4	-5	23*	.
O=C(c1cccnc1)N1CC(=O)N2[C@H](C1)[C@H](c1ccc(/C=C/c3ccccc3)cc1)[C@@H]2CO	37*	-33	.	-5	5
COc1ccc(Cl)cc1-c1cc(C(=O)Nc2ccc(C)c(NS(C)(=O)=O)c2)[nH]n1	-4	-7	-7	-2	0
O=C(CSc1ncc(S(=O)(=O)c2ccccc2)c(=O)[nH]1)Nc1ccccc1Cl	-8	-2	-8	-1	1
CC(C)(SC(=S)N1CCCCCC1)C(=O)O	-1	1	-4	13	-7
C[C@@H]1CN([C@@H](C)CO)C(=O)c2cc(-c3ccccc3F)cnc2O[C@@H]1CN(C)C(=O)C1CCOCC1	-2	3	.	60*	-1
C[C@@H]1CN([C@@H](C)CO)C(=O)c2cc(NS(=O)(=O)c3ccc(F)cc3)ccc2O[C@@H](C)CCCCO[C@@H]1CN(C)C(=O)CCCN(C)C	2	-15	.	83*	-3

Bioassay records as filed in PubChem BioAssay.
